From ChEMBL document CHEMBL5331087, “Targeted AURKA degradation: Towards new therapeutic agents for neuroblastoma” (Eur J Med Chem, 2023)
Active and inactive are the calls of the source. The calls are words filed in the database; no cut-off is given here.

Assays:
[1] = Growth inhibition of patient derived NB059 Neuroblastoma organoid assessed as reduction in viability incubated for 48 hrs by CellTiter Glo 3D assay; format: functional, tissue-based, Homo sapiens; details: in the assay text read “120 hrs” for “48 hrs”
How it was run: (§1)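 Patient-derived organoids were dissociated to single cells with Accutase and seeded in NB organoid medium at 5000 (000GKX), 20000 (NB059), 5000 (NB067) or 3000 (NB139) cells/well. Compound was added after 24 h over a concentration range in triplicate, with DMSO matched. Incubation was 120 h at 37 °C and 5% CO2. Viability was read by CellTiter-Glo 3D, and absolute IC50 derived (n = 1).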

[2] = Growth inhibition of patient derived NB067 Neuroblastoma organoid assessed as reduction in viability […] by CellTiter Glo 3D assay; format: functional, tissue-based; details: Homo sapiens; how it was run: as §1
[3] = Antiproliferative activity against human N206 cells assessed as reduction in cell viability incubated for 48 hrs relative to control; format: functional
[4] = molecular target: T1, N-myc proto-oncogene protein (Homo sapiens) (UniProt P04198); assay: Induction of MYCN degradation in human NGP cells incubated for 24 hrs by immunoblotting analysis; format: cell-based; details: dose 10-1000 nM
T1 sequence (whole entry): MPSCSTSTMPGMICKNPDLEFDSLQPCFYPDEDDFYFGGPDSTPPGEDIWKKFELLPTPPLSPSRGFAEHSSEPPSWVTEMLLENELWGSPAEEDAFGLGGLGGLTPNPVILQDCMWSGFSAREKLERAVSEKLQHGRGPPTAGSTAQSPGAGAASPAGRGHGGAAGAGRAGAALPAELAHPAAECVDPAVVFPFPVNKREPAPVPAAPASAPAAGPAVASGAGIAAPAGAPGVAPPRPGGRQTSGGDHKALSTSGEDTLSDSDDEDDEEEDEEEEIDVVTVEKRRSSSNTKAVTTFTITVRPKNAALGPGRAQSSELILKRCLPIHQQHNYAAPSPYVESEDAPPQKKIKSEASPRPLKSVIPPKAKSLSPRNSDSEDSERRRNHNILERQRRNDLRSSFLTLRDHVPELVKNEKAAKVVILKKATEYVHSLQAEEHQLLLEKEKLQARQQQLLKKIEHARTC

[5] = Antiproliferative activity against human N206 cells assessed as reduction in cell viability incubated for 48 hrs; format: functional, cell-based
How it was run: (§2)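 Cells were grown in RPMI 1640 with 10% FCS and 2 mM L-glutamine. Seeding was 4500 cells/well for NGP, IMR-32 and N206, and 2100 cells/well for SK-N-AS, with adherence overnight. Compound was dispensed over a concentration range in triplicate. Confluence was imaged live for 48 h and normalised to the DMSO control. Absolute IC50 came from a four-parameter variable-slope fit (n = 4).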

IMR-32 [6] = assay: Antiproliferative activity against human IMR-32 cells assessed as reduction in cell viability incubated for 48 hrs; format: functional, cell-based; details: IMR-32, 48 h; how it was run: as §2
[7] = molecular target: T2, Protein cereblon/Aurora kinase A (Homo sapiens) (UniProt O14965+Q96SW2); assay: PROTAC activity at AURKA/CRBN in human NGP cells assessed as reduction in AURKA level at 500 nM measured for 48 hrs by Western blot analysis; format: cell-based; parameters: scale not given: the % may be the effect or the level left
How it was run: (§3)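 NGP cells were treated with 500 nM compound and harvested at 0, 1, 3, 6, 24, 48 and 72 h. RIPA lysates (35 µg) were run on 10% SDS-PAGE and blotted to nitrocellulose. AURKA and MYCN were probed with vinculin as loading control and quantified by densitometry. Values are percent remaining relative to the DMSO control at each timepoint (n = 3).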

SK-N-AS [8] = assay: Antiproliferative activity against human SK-N-AS cells assessed as reduction in cell viability incubated for 48 hrs relative to control; format: functional
How it was run: (§4)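 Cells grown in RPMI 1640 with 10% fetal calf serum, 2 mM L-glutamine and penicillin/streptomycin at 37 °C, 5% CO2. Seeded at 4500 (IMR-32) or 2100 (SK-N-AS) cells/well in 384-well plates and left to adhere overnight. Concentration range dispensed in triplicate. Confluence tracked by IncuCyte live-cell imaging, and 48h values normalized to DMSO. Absolute IC50 taken from a four-parameter variable-slope fit (n = 4).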

[9] = molecular target: T2, Protein cereblon/Aurora kinase A (Homo sapiens); assay: PROTAC activity at AURKA/CRBN in human NGP cells assessed as AURKA degradation at 10 to 1000 nM measured for 24 hrs in presence of thalidomide by Western blot analysis; format: cell-based; details: dose 10-1000 nM
NGP = assay: Induction of apoptosis in human NGP cells assessed as increase in caspase3/7 level at 10 nM incubated for 24 hrs; format: functional, cell-based
How it was run: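 NGP cells were seeded at 25,000 cells/well and allowed to adhere overnight. Compound was dispensed in triplicate with DMSO matched. At 24 h, cell-occupied area was imaged live, then a Caspase-Glo 3/7 assay was run using 50 µL reagent per well. Signal is expressed per cell-occupied area.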

[10] = Growth inhibition of patient derived NB067 Neuroblastoma organoid assessed as reduction in viability incubated for […] by CellTiter Glo 3D assay relative to control; format: functional; details: Homo sapiens
[11] = Antiproliferative activity against human NGP cells assessed as reduction in cell viability incubated for 48 hrs; format: functional, cell-based; how it was run: as §2
[12] = Antiproliferative activity against human NGP cells assessed as reduction in cell viability incubated for 48 hrs relative to control; format: functional
IMR-32 [13] = assay: Antiproliferative activity against human IMR-32 cells assessed as reduction in cell viability incubated for 48 hrs relative to control; format: functional; how it was run: as §4
[14] = molecular target: T2, Protein cereblon/Aurora kinase A (Homo sapiens); assay: PROTAC activity at AURKA/CRBN in human NGP cells assessed as AURKA degradation at 100 nM measured for 3 hrs by shotgun proteome profiling relative to control
[15] = molecular target: T2, Protein cereblon/Aurora kinase A (Homo sapiens); assay: PROTAC activity at AURKA/CRBN in human NGP cells assessed as increase in H2AX phosphorylation at 10 to 1000 nM measured for 24 hrs by immunoblotting analysis; format: cell-based; details: dose 10-1000 nM
[16] = molecular target: T2, Protein cereblon/Aurora kinase A (Homo sapiens); assay: PROTAC activity at AURKA/CRBN in human NGP cells assessed as increase in pCHK1 level at 10 to 1000 nM measured for 24 hrs by immunoblotting analysis; format: cell-based; details: dose 10-1000 nM
SK-N-AS [17] = assay: Antiproliferative activity against human SK-N-AS cells assessed as reduction in cell viability incubated for 48 hrs; format: functional, cell-based; details: Homo sapiens, SK-N-AS, 48 h; read-out: IC50; how it was run: as §2
[18] = molecular target: T2, Protein cereblon/Aurora kinase A (Homo sapiens); assay: PROTAC activity at AURKA/CRBN in human NGP cells assessed as AURKA degradation at 10 to 1000 nM measured for 24 hrs by Western blot analysis relative to control; format: cell-based; details: dose 10-1000 nM
How it was run: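 NGP cells were seeded at about 2×10^6 per flask, adhered for 48 h, and were then treated for 24 h with DMSO matched. Lysis was in RIPA with protease/phosphatase inhibitors. AURKA was quantified by capillary Simple Western with peak areas normalised to vinculin. Fold change is relative to DMSO (mean ± SD, n = 3).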

[19] = Growth inhibition of patient derived 000GKX Neuroblastoma organoid assessed as reduction in viability […] by CellTiter Glo 3D assay; format: functional, tissue-based, Homo sapiens; how it was run: as §1
[20] = molecular target: T1, N-myc proto-oncogene protein (Homo sapiens); assay: Induction of MYCN degradation in human NGP cells at 500 nM measured for 72 hrs by Western blot analysis relative to control; format: cell-based; how it was run: as §3

T2 sequence (O14965 whole entry, looked up): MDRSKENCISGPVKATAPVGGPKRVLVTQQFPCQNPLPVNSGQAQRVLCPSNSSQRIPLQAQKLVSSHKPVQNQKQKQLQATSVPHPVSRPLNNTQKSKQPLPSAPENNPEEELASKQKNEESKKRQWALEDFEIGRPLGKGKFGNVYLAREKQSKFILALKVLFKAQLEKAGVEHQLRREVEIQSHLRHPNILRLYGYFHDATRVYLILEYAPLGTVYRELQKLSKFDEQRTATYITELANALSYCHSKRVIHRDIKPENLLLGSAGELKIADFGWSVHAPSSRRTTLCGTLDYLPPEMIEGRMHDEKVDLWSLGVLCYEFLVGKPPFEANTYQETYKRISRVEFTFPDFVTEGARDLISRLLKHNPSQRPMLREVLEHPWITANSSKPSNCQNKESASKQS
T2 sequence (Q96SW2 whole entry, looked up): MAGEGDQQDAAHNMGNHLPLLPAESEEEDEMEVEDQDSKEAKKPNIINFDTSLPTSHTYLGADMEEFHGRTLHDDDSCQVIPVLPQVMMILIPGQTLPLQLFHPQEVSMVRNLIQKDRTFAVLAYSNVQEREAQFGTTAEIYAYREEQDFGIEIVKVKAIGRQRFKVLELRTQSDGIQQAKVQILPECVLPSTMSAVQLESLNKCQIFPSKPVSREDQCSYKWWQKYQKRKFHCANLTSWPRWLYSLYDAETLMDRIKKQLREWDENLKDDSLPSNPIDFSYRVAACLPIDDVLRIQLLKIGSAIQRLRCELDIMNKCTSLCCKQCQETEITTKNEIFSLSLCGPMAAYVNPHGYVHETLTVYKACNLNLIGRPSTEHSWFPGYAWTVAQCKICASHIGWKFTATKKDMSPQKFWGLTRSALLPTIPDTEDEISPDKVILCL

SMILES: O=C1CCC(N2C(=O)c3cccc(OCCOCCOCCOCCNC(=O)[C@]4(Cc5cccc(Nc6nccs6)n5)CC[C@@H](Oc5cccc(Cl)c5F)CC4)c3C2=O)C(=O)N1 (stereo partly specified)
- IC50 [1]: Not Active
- IC50 [2]: 26.4 nM
- Emax [3]: 53.5%
- Activity [4]: Dose-Dependent Effect
- IC50 [5]: Not Active
- IC50 (IMR-32 [6]): 21.5 nM
- Activity [7]: 100%
- Emax (SK-N-AS [8]): 45%
- Activity [9]: inactive
- Activity (NGP): Active
- Emax [10]: 15.5%
- IC50 [11]: 31.9 nM
- Emax [12]: 27.8%
- Emax (IMR-32 [13]): 14.1%
- Activity [14]: Active
- Activity [15]: Active
- Activity [16]: Active
- IC50 (SK-N-AS [17]): 6690 nM
- Emax [18]: 85%
- IC50 [19]: Not Active
- Activity [20]: 73%
